Reference: PMC11401921 (Nature Communications, 2024)
Read-outs that look alike come from different tables or passages of the source.

Experiments:
[1] = target: T1, PYR1 (Arabidopsis thaliana, UniProt O49686); assay: ITC binding to PYR1; details: PYR1 wild type
T1 sequence (O49686 1-191): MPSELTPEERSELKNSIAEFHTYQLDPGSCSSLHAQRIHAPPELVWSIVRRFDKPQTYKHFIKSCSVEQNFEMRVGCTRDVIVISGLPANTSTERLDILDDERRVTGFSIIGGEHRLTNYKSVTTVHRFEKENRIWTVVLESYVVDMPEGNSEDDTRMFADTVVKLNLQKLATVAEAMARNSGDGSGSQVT
How it was run: (§1)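 Full-length N-terminal His6-tagged receptor was expressed in E. coli BL21(DE3) and purified by Ni-NTA, ion exchange and gel filtration, with the tag removed. ITC ran at 25 °C in 25 mM HEPES, 100 mM NaCl, pH 7.5, using degassed ligand dissolved in the same buffer. Final protein was 50–100 μM and ligand 500–1000 μM.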

[2] = tested on: HAB1 with PYR1, PYL1, PYL2, PYL3, PYL5, PYL6 and PYL10; assay: Phosphatase assay, HAB1 with all seven tested PYLs; format: biochemical, Arabidopsis thaliana; details: 5 μM ABA
How it was run: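 Recombinant His-tagged HAB1 phosphatase activity was measured with a Ser/Thr phosphatase assay system. Receptor:HAB1 was 0.4:0.4 μM (1:1) for PYR1, PYL1, PYL2 and PYL3, and 0.8:0.4 μM (2:1) for PYL5, PYL6 and PYL10. Mixtures were incubated with 5 μM ABA, 50 μM test compound, or both. Three biological replicates were run.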

[3] = target: T2, PYR1 dimer (Arabidopsis thaliana, UniProt O49686); assay: SEC-MALLS protein oligomeric state; details: 1 mM chemical(s), PYR1 80 μM
T2 sequence (O49686 1-191): T1 sequence (O49686 1-191)
How it was run: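 Size exclusion used a Superdex S200 column in 20 mM Tris pH 7.5, 150 mM NaCl, 1 mM β-mercaptoethanol, at 20 °C and 0.5 ml/min. The equilibration buffer held 1 mM ABA, 1 mM test compound, or both. Receptor was injected at 80 μM. Weight-averaged molar mass was calculated from on-line MALLS with a 690 nm laser.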

[4] = tested on: Arabidopsis WT (Col) seedlings; assay: GO analysis of DEGs; format: in vivo, Arabidopsis thaliana; details: unique DEGs
How it was run: (§2)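 Ten-day-old WT Col seedlings were mock-treated or exposed to 50 μM ABA or test compound for 3 h, in biological duplicates. Total RNA was sequenced as 50 bp paired-end reads, about 20 million per sample. Reads were mapped to the Arabidopsis gene model and counted per gene, then tested for differential expression. DEGs were subjected to GO analysis.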

[5] = target: T3, PYL1 (Arabidopsis thaliana, UniProt Q8VZS8); details: PYL1, literature value; cited from earlier work
T3 sequence (Q8VZS8 1-221): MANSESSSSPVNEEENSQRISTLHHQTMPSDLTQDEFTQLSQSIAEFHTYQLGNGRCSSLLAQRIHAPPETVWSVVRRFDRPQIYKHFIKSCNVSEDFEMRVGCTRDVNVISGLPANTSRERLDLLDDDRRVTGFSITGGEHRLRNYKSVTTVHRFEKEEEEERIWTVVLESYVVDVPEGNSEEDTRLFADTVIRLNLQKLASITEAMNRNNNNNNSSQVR

[6] = target: T3, PYL1; assay: ITC binding to PYL1
How it was run: as §1

[7] = tested on: Arabidopsis thaliana seeds (WT Col-0 and mutants); assay: Seed germination assay; format: in vivo; details: ABA 1 µM
How it was run: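 WT Col-0 and mutant seeds (pyr1/pyl1/pyl2/pyl4, pyl3/pyl7/pyl9/pyl11/pyl12, PYL4 overexpression) were stratified for 4 days. They were sown on half-strength MS agar with 1% sucrose containing 0.05% DMSO, 1 µM ABA, 1 µM test compound, or both. Each treatment used 40 seeds per plate on three plates, at 22 °C under long days. Seeds were scored daily as germinated when green cotyledons appeared.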

[8] = tested on: Arabidopsis WT (Col) seedlings; assay: RNA-Seq transcriptome analysis; format: in vivo, Arabidopsis thaliana; details: ten-day-old plants, 50 μM, 3 h
How it was run: as §2

[9] = tested on: seed germination; details: cited from earlier work

| SMILES | Kd [1] [µM] | inhibition of HAB1 activity [2] [%] | elution volume of PYR1 [3] [mL] | molecular mass of PYR1 ([3]; dimer theoretical 43 kDa) [kDa] | number of genes involved in seed germination induced (GO:0009845) [4] | Kd [5] [µM] | Kd [6] [µM] | germination rate ([7]; 4OE seeds) | germination phenotype ([7]; 1124 (pyr1/pyl1/pyl2/pyl4) seeds) | germination rate ([7]; 3791112 seeds) | germination rate ([7]; WT seeds) | number of genes specifically responsive [8] | number of differentially expressed genes (DEGs) induced ([8]; relative to DMSO) | activity in inhibiting seed germination relative to ABA [9] |
| --- | --- | --- | --- | --- | --- | --- | --- | --- | --- | --- | --- | --- | --- | --- |
| CC1=CC(=O)CC(C)(C)[C@@]1(O)/C=C/C(C)=C\C(=O)O [ABA, Abscisic acid] | 22 | ≥ 70 | 16.02 to 17.05 | 22 ± 2 | 28 | ~50 | 23.5 | lower than 30% | ABA insensitive phenotype | lower than 30% | lower than 30% | 2602 | 3366 |  |
| N#Cc1c(C2CC2)cc(CC(=O)NC2(C(=O)O)CCCCC2)cc1C1CC1 [opabactin] |  |  |  |  |  |  |  |  |  |  |  |  |  | ~ 10 fold |
